Measurements published in ChEMBL document CHEMBL1158120, “Cytotoxic oxygenated triterpenoid saponins from Symplocos chinensis” (J Nat Prod, 2006).

What was measured:
Type in all cases: functional, cell-based
BGC-823 = assay: Cytotoxicity against human BGC-823 cells by MTT assay
Summary of the method: (§1)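 MTT read-out of tumour-cell viability. IC50 values in µM are reported as means of three independent experiments.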

HCT-8 = assay: Cytotoxicity against human HCT8 cells by MTT assay; summary of the method: as §1
Bel-7402 = assay: Cytotoxicity against human Bel-7402 cells by MTT assay; summary of the method: as §1
A2780 = assay: Cytotoxicity against human A2780 cells by MTT assay; summary of the method: as §1
A549 = assay: Cytotoxicity against human A549 cells by MTT assay; summary of the method: as §1

Row | SMILES | IC50 (BGC-823) | IC50 (HCT-8) | IC50 (Bel-7402) | IC50 (A2780) | IC50 (A549)
1 | CC(=O)O[C@@H]1[C@@H](O[C@@H]2O[C@H](CO)[C@@H](O)[C@H](O)[C@H]2O)[C@H](O[C@H]2CC[C@]3(C)[C@H]4CC=C5[C@@H]6CC(C)(C)C[C@H](OC(=O)/C=C(/C)CCC=C(C)C)[C@]6(CO)[C@H](O)[C@H](O)[C@@]5(C)[C@]4(C)CC[C@H]3C2(C)C)O[C@H](C(=O)O)[C@H]1O[C@@H]1O[C@@H](CO)[C@H](O)[C@H]1O [SYMPLOCOSOSIDE O] | > 10 µM | 1700 nM | 2400 nM | > 10000 nM | > 10 µM
2 | CCC(C)C(=O)O[C@H]1[C@H](OC(=O)/C=C(\C)CCC=C(C)C)C(C)(C)C[C@H]2C3=CC[C@@H]4[C@@]5(C)CC[C@H](O[C@@H]6O[C@H](C(=O)O)[C@@H](O)[C@H](O)[C@H]6O[C@@H]6O[C@H](CO)[C@@H](O)[C@H](O)[C@H]6O)C(C)(C)[C@@H]5CC[C@@]4(C)[C@]3(C)[C@@H](O)[C@@H](O)[C@]21CO (some centres undefined) | > 10 µM | > 10000 nM | > 10000 nM | 1900 nM | > 10 µM
3 | CC(=O)O[C@@H]1[C@@H](O[C@@H]2O[C@H](CO)[C@@H](O)[C@H](O)[C@H]2O)[C@H](O[C@H]2CC[C@]3(C)[C@H]4CC=C5[C@@H]6CC(C)(C)[C@@H](OC(=O)/C=C(/C)CCC=C(C)C)[C@H](OC(=O)c7ccccc7)[C@]6(CO)[C@H](O)[C@H](O)[C@@]5(C)[C@]4(C)CC[C@H]3C2(C)C)O[C@H](C(=O)O)[C@H]1O[C@@H]1O[C@@H](CO)[C@H](O)[C@H]1O [SYMPLOCOSOSIDE J] | 1.8 µM | 2100 nM | 1700 nM | 1400 nM | 3 µM
4 | CCC(C)C(=O)O[C@H]1[C@H](OC(=O)/C=C/c2ccccc2)C(C)(C)C[C@H]2C3=CC[C@@H]4[C@@]5(C)CC[C@H](O[C@@H]6O[C@H](CO)[C@@H](O[C@@H]7O[C@@H](CO)[C@H](O)[C@H]7O)[C@H](OC(C)=O)[C@H]6O[C@@H]6O[C@H](CO)[C@@H](O)[C@H](O)[C@H]6O)C(C)(C)[C@@H]5CC[C@@]4(C)[C@]3(C)[C@@H](O)[C@@H](O)[C@]21CO (some centres undefined) [SYMPLOCOSOSIDE Y] | > 10 µM | > 10000 nM | > 10000 nM | 3400 nM | > 10 µM
5 | CC(=O)O[C@@H]1[C@@H](O[C@@H]2O[C@H](CO)[C@@H](O)[C@H](O)[C@H]2O)[C@H](O[C@H]2CC[C@]3(C)[C@H]4CC=C5[C@@H]6CC(C)(C)[C@@H](OC(=O)/C=C(\C)CCC=C(C)C)[C@H](OC(=O)C(C)C)[C@]6(CO)[C@H](O)[C@H](O)[C@@]5(C)[C@]4(C)CC[C@H]3C2(C)C)O[C@H](C(=O)O)[C@H]1O[C@@H]1O[C@@H](CO)[C@H](O)[C@H]1O [SYMPLOCOSOSIDE M] | > 10 µM | 2700 nM | 3800 nM | 2300 nM | > 10 µM
6 | CCC(C)C(=O)O[C@H]1[C@H](OC(=O)/C=C(/C)CCC=C(C)C)C(C)(C)C[C@H]2C3=CC[C@@H]4[C@@]5(C)CC[C@H](O[C@@H]6O[C@H](C(=O)OC)[C@@H](O[C@@H]7O[C@@H](CO)[C@H](O)[C@H]7O)[C@H](OC(C)=O)[C@H]6O[C@@H]6O[C@H](CO)[C@@H](O)[C@H](O)[C@H]6O)C(C)(C)[C@@H]5CC[C@@]4(C)[C@]3(C)[C@@H](O)[C@@H](O)[C@]21CO (some centres undefined) [SYMPLOCOSOSIDE I] | > 10 µM | 1700 nM | 2700 nM | 3200 nM | > 10 µM
7 | CCCCOC(=O)[C@H]1O[C@@H](O[C@H]2CC[C@]3(C)[C@H]4CC=C5[C@@H]6CC(C)(C)[C@@H](OC(=O)/C=C(\C)CCC=C(C)C)[C@H](OC(=O)C(C)CC)[C@]6(CO)[C@H](O)[C@H](O)[C@@]5(C)[C@]4(C)CC[C@H]3C2(C)C)[C@H](O[C@@H]2O[C@H](CO)[C@@H](O)[C@H](O)[C@H]2O)[C@@H](O)[C@@H]1O[C@@H]1O[C@@H](CO)[C@H](O)[C@H]1O (some centres undefined) [SYMPLOCOSOSIDE D] | > 10 µM | > 10000 nM | 1890 nM | 1740 nM | > 10 µM
8 | CC(=O)O[C@@H]1[C@@H](O[C@@H]2O[C@H](CO)[C@@H](O)[C@H](O)[C@H]2O)[C@H](O[C@H]2CC[C@]3(C)[C@H]4CC=C5[C@@H]6CC(C)(C)[C@@H](OC(=O)/C=C(/C)CCC=C(C)C)[C@H](OC(=O)C(C)C)[C@]6(CO)[C@H](O)[C@H](O)[C@@]5(C)[C@]4(C)CC[C@H]3C2(C)C)O[C@H](C(=O)O)[C@H]1O[C@@H]1O[C@@H](CO)[C@H](O)[C@H]1O [SYMPLOCOSOSIDE L] | > 10 µM | 1700 nM | 2700 nM | 2400 nM | > 10 µM
9 | CCC(C)C(=O)O[C@H]1[C@H](OC(=O)/C=C(/C)CCC=C(C)C)C(C)(C)C[C@H]2C3=CC[C@@H]4[C@@]5(C)CC[C@H](O[C@@H]6O[C@H](C(=O)O)[C@@H](O)[C@H](O)[C@H]6O[C@@H]6O[C@H](CO)[C@@H](O)[C@H](O)[C@H]6O)C(C)(C)[C@@H]5CC[C@@]4(C)[C@]3(C)[C@@H](O)[C@@H](O)[C@]21CO (some centres undefined) [SYMPLOCOSOSIDE R] | > 10 µM | 4400 nM | 4100 nM | 1900 nM | > 10 µM
10 | CC(C)=CCC/C(C)=C\C(=O)O[C@H]1CC(C)(C)C[C@H]2C3=CC[C@@H]4[C@@]5(C)CC[C@H](O)C(C)(C)[C@@H]5CC[C@@]4(C)[C@]3(C)[C@@H](O)[C@@H](O)[C@@]12CO | > 10 µM | > 10000 nM | > 10000 nM | > 10000 nM | > 10 µM
11 | CCC(C)C(=O)O[C@H]1[C@H](OC(=O)/C=C(\C)CCC=C(C)C)C(C)(C)C[C@H]2C3=CC[C@@H]4[C@@]5(C)CC[C@H](O[C@@H]6O[C@H](C(=O)O)[C@@H](O[C@@H]7O[C@@H](CO)[C@H](O)[C@H]7O)[C@H](OC(C)=O)[C@H]6O[C@@H]6O[C@H](CO)[C@@H](O)[C@H](O)[C@H]6O)C(C)(C)[C@@H]5CC[C@@]4(C)[C@]3(C)[C@@H](O)[C@@H](O)[C@]21CO (some centres undefined) [SYMPLOCOSOSIDE H] | 2.5 µM | 2100 nM | 2600 nM | 1400 nM | 2.7 µM
12 | COC(=O)[C@H]1O[C@@H](O[C@H]2CC[C@]3(C)[C@H]4CC=C5[C@@H]6CC(C)(C)[C@@H](OC(=O)/C=C(/C)CCC=C(C)C)[C@H](OC(=O)c7ccccc7)[C@]6(CO)[C@H](O)[C@H](O)[C@@]5(C)[C@]4(C)CC[C@H]3C2(C)C)[C@H](O[C@@H]2O[C@H](CO)[C@@H](O)[C@H](O)[C@H]2O)[C@@H](OC(C)=O)[C@@H]1O[C@@H]1O[C@@H](CO)[C@H](O)[C@H]1O [SYMPLOCOSOSIDE K] | > 10 µM | 2400 nM | 5100 nM | 800 nM | 4 µM
13 | COc1cccc2c1C(=O)c1c(O)c3c(c(O)c1C2=O)C[C@@](O)(C(=O)CO)C[C@@H]3O[C@H]1C[C@H](N)[C@H](O)[C@H](C)O1 [DOXORUBICIN] | 1 µM | 800 nM | 1000 nM | 100 nM | –
